“Also recorded” adds a separate entry of the source.
Columns and labels:
G551D-CFTR = G551D-CFTR (Homo sapiens, UniProt P13569, G551D); assay: Inside-out patch-clamp of CFTR currents in transfected CHO cells; format: cell-based
Outline: (§1)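 CFTR construct and GFP plasmid cotransfected into CHO cells, held at 27°C for 2–6 d. Inside-out patches at room temperature, −30 mV, NMDG-Cl solutions at pH 7.4. Channels preactivated with 25 IU PKA plus 2 mM MgATP, then test compound (max 40 µM) applied in 2 mM ATP. ATP-subtracted steady-state currents normalized to the 3 µM response in the same patch. Hill fit with base 0 and maximum 1; EC50 ± SD of fit; 3–7 patches per point.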

F229A-CFTR = F229A-CFTR (Homo sapiens, UniProt P13569, F229A); assay: as above; format: cell-based; conditions: 200 nM VX-770, mean
Outline: as §1

S182A-CFTR = S182A-CFTR (Homo sapiens, UniProt P13569, S182A); assay: as above; format: cell-based; conditions: 200 nM VX-770, mean
Outline: as §1

Y304A-CFTR = Y304A-CFTR (Homo sapiens, UniProt P13569, Y304A); assay: Inside-out patch-clamp of CFTR currents in transfected CHO cells; format: cell-based; conditions: 200 nM VX-770, mean
Outline: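 Relaxation assay: PKA-preactivated channels in 2 mM ATP at −30 mV exposed to test compound through a fast three-barrel perfusion system (dead time ∼30 ms). Current decay after sudden removal of 3 µM compound fitted with a single exponential to give relaxation time constant τ.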

D924N-CFTR = D924N-CFTR (Homo sapiens, UniProt P13569, D924N); assay: Inside-out patch-clamp of CFTR currents in transfected CHO cells; format: cell-based; conditions: 200 nM VX-770, 2 mM ATP, mean
Outline: as §1

S1141K/G551D-CFTR = S1141K/G551D-CFTR (Homo sapiens, UniProt P13569, G551D/S1141K); assay: as above; format: cell-based; conditions: mean
Outline: as §1

WT-CFTR [1] = biological target: T1, WT-CFTR (Homo sapiens, UniProt P13569); conditions: ref Jih and Hwang, 2013; cited from earlier work
F236A-CFTR = F236A-CFTR (Homo sapiens, UniProt P13569, F236A); assay: Inside-out patch-clamp of CFTR currents in transfected CHO cells; format: cell-based; conditions: 200 nM VX-770, mean
Outline: as §1

N1138L/G551D-CFTR = N1138L/G551D-CFTR (Homo sapiens, UniProt P13569, G551D/N1138L); assay: as above; format: cell-based; conditions: mean
Outline: as §1

S263A-CFTR = S263A-CFTR (Homo sapiens, UniProt P13569, S263A); assay: as above; format: cell-based; conditions: 200 nM VX-770, mean
Outline: as §1

WT-CFTR [2] = biological target: T1, WT-CFTR; assay: as above; format: cell-based; conditions: mean
Outline: as §1

F304Y-mCFTR = F304Y-mCFTR (Mus musculus, UniProt P26361, F304Y); assay: as above; format: cell-based
Outline: as §1

WT-mCFTR = WT-mCFTR (Mus musculus, UniProt P26361); assay: Inside-out patch-clamp of CFTR currents in transfected CHO cells; format: cell-based; conditions: 200 nM VX-770, 2 mM ATP
Outline: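 Mouse CFTR expressed in CHO cells; inside-out patches. Phosphorylated channels opened by 2 mM ATP before the potentiator was applied (one potentiator at 200 nM). 5 µM CFTRinh-172 added at the end of each recording for baseline.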

F312A-CFTR = F312A-CFTR (Homo sapiens, UniProt P13569, F312A); assay: Inside-out patch-clamp of CFTR currents in transfected CHO cells; format: cell-based; conditions: 200 nM VX-770, 30 µM ATP, mean
Sequence of F312A-CFTR (P13569 whole entry F312A): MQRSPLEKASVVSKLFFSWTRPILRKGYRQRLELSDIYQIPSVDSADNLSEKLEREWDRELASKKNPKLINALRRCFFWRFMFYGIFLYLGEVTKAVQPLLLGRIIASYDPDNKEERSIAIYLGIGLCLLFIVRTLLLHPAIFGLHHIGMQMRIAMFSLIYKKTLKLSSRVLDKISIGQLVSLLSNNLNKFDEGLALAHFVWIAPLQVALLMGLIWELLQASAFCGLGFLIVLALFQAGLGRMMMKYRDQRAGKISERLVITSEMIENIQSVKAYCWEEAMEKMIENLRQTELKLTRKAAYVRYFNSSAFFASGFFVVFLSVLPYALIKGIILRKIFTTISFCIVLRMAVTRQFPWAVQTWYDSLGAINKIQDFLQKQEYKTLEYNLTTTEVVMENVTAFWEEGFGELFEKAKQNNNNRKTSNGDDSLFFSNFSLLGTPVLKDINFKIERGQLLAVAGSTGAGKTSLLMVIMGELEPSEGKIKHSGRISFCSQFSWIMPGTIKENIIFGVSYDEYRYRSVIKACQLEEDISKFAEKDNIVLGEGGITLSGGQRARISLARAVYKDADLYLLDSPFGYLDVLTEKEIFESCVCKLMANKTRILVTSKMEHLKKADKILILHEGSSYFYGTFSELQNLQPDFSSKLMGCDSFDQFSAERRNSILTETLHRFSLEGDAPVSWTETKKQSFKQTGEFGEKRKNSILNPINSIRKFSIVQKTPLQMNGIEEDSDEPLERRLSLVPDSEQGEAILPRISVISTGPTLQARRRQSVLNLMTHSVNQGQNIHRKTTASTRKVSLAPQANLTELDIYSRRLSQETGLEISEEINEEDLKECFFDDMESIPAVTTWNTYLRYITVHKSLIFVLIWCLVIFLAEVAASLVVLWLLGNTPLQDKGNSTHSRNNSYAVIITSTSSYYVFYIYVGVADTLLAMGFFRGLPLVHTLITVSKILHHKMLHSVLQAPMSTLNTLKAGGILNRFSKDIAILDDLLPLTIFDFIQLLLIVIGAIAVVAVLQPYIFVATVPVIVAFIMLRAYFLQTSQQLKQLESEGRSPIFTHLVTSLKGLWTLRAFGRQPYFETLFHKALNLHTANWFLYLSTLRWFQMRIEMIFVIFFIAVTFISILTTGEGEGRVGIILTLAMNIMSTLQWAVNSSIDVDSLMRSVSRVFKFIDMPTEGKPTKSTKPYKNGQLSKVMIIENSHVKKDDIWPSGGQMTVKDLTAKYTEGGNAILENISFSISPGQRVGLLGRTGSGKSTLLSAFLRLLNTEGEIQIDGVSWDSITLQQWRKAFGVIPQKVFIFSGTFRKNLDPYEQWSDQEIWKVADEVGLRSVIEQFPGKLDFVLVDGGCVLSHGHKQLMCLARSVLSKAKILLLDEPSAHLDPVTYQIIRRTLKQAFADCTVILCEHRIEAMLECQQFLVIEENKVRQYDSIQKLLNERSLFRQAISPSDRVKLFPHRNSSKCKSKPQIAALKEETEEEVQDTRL

T1 sequence (P13569 whole entry): as the sequence (P13569 whole entry F312A) above, with A312F counted along it
Sequence of Y304A-CFTR (P13569 whole entry Y304A, the tested form may be a part): as the sequence (P13569 whole entry F312A) above, with Y304A, A312F counted along it
Sequence of S263A-CFTR (P13569 whole entry S263A): as the sequence (P13569 whole entry F312A) above, with S263A, A312F counted along it
Sequence of F304Y-mCFTR (P26361 whole entry F304Y): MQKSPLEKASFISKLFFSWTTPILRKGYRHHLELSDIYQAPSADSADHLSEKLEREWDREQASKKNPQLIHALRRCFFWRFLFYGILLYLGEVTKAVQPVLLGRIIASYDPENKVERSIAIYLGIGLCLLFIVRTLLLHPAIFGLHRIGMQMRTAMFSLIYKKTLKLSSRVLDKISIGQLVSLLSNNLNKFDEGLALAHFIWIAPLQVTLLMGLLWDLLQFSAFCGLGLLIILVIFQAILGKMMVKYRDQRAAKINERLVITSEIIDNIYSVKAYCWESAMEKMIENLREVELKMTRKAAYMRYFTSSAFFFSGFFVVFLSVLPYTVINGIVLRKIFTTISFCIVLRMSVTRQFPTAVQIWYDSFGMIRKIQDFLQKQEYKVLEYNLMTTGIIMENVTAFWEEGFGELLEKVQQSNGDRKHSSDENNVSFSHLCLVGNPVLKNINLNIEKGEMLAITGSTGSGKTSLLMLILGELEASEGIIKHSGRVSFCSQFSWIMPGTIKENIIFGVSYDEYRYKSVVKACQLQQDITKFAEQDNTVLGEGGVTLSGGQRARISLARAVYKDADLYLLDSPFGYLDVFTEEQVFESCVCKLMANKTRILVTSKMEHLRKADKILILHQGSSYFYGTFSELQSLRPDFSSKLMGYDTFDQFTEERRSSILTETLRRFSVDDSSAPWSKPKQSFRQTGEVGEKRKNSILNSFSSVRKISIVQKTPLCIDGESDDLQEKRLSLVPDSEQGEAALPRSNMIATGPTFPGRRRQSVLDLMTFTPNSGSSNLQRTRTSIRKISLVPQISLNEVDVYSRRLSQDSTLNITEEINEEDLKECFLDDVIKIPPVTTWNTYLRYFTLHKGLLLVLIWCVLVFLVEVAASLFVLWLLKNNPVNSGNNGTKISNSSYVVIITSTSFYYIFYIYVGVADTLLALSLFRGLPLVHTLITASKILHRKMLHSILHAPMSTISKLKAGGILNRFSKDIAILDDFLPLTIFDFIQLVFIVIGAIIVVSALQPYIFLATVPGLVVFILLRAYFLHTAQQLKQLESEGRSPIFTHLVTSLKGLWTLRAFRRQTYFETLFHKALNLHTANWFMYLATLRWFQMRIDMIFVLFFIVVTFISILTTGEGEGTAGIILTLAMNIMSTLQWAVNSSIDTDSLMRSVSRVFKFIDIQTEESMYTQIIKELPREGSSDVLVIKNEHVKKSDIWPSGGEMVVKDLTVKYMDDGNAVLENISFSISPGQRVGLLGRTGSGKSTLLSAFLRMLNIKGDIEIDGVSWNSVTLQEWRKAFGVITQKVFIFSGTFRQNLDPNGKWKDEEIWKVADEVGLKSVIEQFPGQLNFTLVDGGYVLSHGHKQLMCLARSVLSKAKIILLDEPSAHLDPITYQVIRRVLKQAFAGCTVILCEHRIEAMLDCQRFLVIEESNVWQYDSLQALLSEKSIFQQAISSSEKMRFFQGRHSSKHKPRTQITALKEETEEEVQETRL
Sequence of D924N-CFTR (P13569 whole entry D924N): as the sequence (P13569 whole entry F312A) above, with A312F, D924N counted along it
Sequence of S1141K/G551D-CFTR (P13569 whole entry G551D/S1141K): as the sequence (P13569 whole entry F312A) above, with A312F, G551D, S1141K counted along it
Sequence of N1138L/G551D-CFTR (P13569 whole entry G551D/N1138L): as the sequence (P13569 whole entry F312A) above, with A312F, G551D, N1138L counted along it
Sequence of F229A-CFTR (P13569 whole entry F229A): as the sequence (P13569 whole entry F312A) above, with F229A, A312F counted along it
Sequence of S182A-CFTR (P13569 whole entry S182A): as the sequence (P13569 whole entry F312A) above, with S182A, A312F counted along it
Sequence of G551D-CFTR (P13569 whole entry G551D): as the sequence (P13569 whole entry F312A) above, with A312F, G551D counted along it
Sequence of F236A-CFTR (P13569 whole entry F236A): as the sequence (P13569 whole entry F312A) above, with F236A, A312F counted along it
Sequence of WT-mCFTR (P26361 whole entry): as the sequence (P26361 whole entry F304Y) above, with Y304F counted along it

τoff (VX-770) (G551D-CFTR; current decay on removal of VX-770, mean): 68 ± 14 s | τon (VX-770) (G551D-CFTR; current rise on application of VX-770, mean): 5.9 ± 2.4 s | τoff (VX-770) (F229A-CFTR): 338 ± 49 s | τon (VX-770) (F229A-CFTR): 6.2 ± 1.3 s | τoff (VX-770) (S182A-CFTR): 343 ± 96 s | τon (VX-770) (S182A-CFTR): 8.2 ± 1.5 s | τoff (VX-770) (Y304A-CFTR): 18 ± 6 s | τon (VX-770) (Y304A-CFTR): 49 ± 11 s | τoff (VX-770) (D924N-CFTR): 115 ± 7 s | τon (VX-770) (D924N-CFTR): 78 ± 18 s | τoff (VX-770) (S1141K/G551D-CFTR): 221 ± 50 s | τon (VX-770) (S1141K/G551D-CFTR): 14 ± 6 s | τoff (VX-770) (F236A-CFTR): 173 ± 45 s | τon (VX-770) (F236A-CFTR): 19 ± 8 s | τoff (VX-770) (N1138L/G551D-CFTR): 268 ± 25 s | τon (VX-770) (N1138L/G551D-CFTR): 18 ± 5 s | τoff (VX-770) (S263A-CFTR): 288 ± 68 s | τon (VX-770) (S263A-CFTR): 6.1 ± 1.5 s | τoff (VX-770) (WT-CFTR [2]; current decay on removal of 200 nM VX-770, 2 mM ATP): 361 ± 39 s | τon (VX-770) (WT-CFTR [2]; current rise on application of 200 nM VX-770, 2 mM ATP): 6.7 ± 1.2 s | Potentiation of currents by VX-770 (WT-mCFTR): fails to potentiate | τoff (VX-770) (F312A-CFTR): 38 ± 5 s | τon (VX-770) (F312A-CFTR): 15 ± 1 s
SMILES: CC(C)(C)c1cc(C(C)(C)C)c(NC(=O)c2c[nH]c3ccccc3c2=O)cc1O [VX-770, N-(2,4-di-tert-butyl-5-hydroxyphenyl)-4-oxo-1,4-dihydroquinoline-3-carboxamide]
Saturating concentration for VX-770 (WT-CFTR [1]): 200 nM | Potentiation of currents by VX-770 (F304Y-mCFTR): restores the potentiating effects; also recorded: Restoring the effect
